Bcl-xL primary = inhibitors of human Bcl-xL, primary screen, biochemical, fluorescence polarization, HTS; inhibition, % at 10.9 µM; GST-Bcl-xL / FITC-Bim BH3 peptide fluorescence polarization; 320,000 compounds, 0.7% hits;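 active = inhibition above the mean of all tested compounds plus 3 SD, cutoff set per campaign, cut at about 30% in these data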;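 note: 0% = DMSO wells and 100% = unlabeled Bim-BH3 peptide competitor; inhibitors lower millipolarization by displacing the labeled peptide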
Target sequence (Q07817 whole entry, looked up): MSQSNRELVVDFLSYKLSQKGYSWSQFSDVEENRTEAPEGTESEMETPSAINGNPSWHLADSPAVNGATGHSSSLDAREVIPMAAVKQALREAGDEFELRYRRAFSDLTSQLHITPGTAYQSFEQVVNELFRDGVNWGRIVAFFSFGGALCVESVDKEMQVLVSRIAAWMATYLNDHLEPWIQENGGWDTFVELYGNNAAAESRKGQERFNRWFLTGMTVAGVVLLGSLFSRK
VIM-2 inh = VIM-2 metallo-beta-lactamase inhibitors, primary screen, biochemical, epi-absorbance readout, Pseudomonas aeruginosa enzyme; purified VIM-2, nitrocefin hydrolysis, epi-absorbance fluorescence; AID 1527, 2009; 290,000 compounds, 0.89% hits; inhibition, % at 5.6 µM;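 active = inhibition above the mean of all tested compounds plus 3 SD, cutoff set per screening run, cut at about 7.5% in these data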;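 note: red hydrolysis product quenches plate fluorescence so inhibitors raise well fluorescence; 0% = enzyme with DMSO and 100% = DMSO without enzyme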
EBV gp42 block = Epstein-Barr virus gp42 inhibitors, primary screen, biochemical, uHTS, fluorescence polarization. Glycoprotein 42 (Epstein-Barr virus (strain AG876)), Q1HVG2. Fluorescence polarization binding assay, mP read-out. inhibition, % (tested at 21.74 µM). 220,000 compounds, 0.42% hits; in the data active = inhibition above about 50%
IMP-1 inhibitor = IMP-1 metallo-beta-lactamase inhibitors, primary screen, biochemical, epi-absorbance readout, Pseudomonas aeruginosa enzyme; purified IMP-1, nitrocefin hydrolysis, epi-absorbance fluorescence; inhibition, % at 5.6 µM; metallo-beta-lactamase IMP-1 (Pseudomonas aeruginosa); AID 1556, 2009; 290,000 compounds, 0.45% hits;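 active = inhibition above the mean plus 3 SD of all compounds in the same screening run, cut at about 4.5% in these data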;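 note: 0% = IMP-1 with DMSO and 100% = DMSO wells lacking enzyme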
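System: Purified recombinant IMP-1 metallo-beta-lactamase enzyme | Measured by: Fluorescence quenching readout, ex 480/em 530 nm | Replication: Singlicate | Incubation: 15 min preincubation plus 25 min reaction at 25 °C | Evaluation: Percent inhibition from optical density relative to buffer-blank wells | Benchmarks: DMSO with and without IMP-1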
MEX-5 binding = MEX-5 zinc finger RNA-binding disruptors – biochemical, C. elegans, fluorescence polarization, MLPCN library, primary screen | Zinc finger protein mex-5 (Caenorhabditis elegans), Q9XUB2 | activity score (negative = inhibition of binding), % at 10 µM | MEX-5/FITC-TCR2 RNA binding; active compounds read low | 300,000 compounds, 0.38% hits | AID 1832, 2009;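 active = inhibition past about -25% in most replicates, and total fluorescence under double the plate's negative control median, limit read from the data; inconclusive = replicates evenly split on the limit, or fluorescence at least double controls; inactive = too little inhibition in most replicates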;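 note: 0% = DMSO and -100% = 5 µM competing unlabeled TCR2 RNA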
Target sequence (Q9XUB2 whole entry, looked up): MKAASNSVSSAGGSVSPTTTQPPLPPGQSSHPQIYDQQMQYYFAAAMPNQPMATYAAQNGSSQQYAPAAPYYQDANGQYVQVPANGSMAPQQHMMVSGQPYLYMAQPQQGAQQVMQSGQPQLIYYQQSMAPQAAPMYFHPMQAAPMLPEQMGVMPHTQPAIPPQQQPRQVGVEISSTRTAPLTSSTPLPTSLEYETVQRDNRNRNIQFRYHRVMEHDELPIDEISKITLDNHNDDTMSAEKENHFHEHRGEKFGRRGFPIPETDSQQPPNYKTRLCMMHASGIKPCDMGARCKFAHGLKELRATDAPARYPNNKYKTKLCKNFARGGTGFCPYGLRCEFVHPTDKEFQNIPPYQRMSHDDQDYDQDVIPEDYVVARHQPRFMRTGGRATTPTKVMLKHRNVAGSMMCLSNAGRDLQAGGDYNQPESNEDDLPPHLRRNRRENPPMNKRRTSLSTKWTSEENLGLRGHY
GLD-1 RNA inh = GLD-1/TGE RNA complex disruptors, primary screen, biochemical, fluorescence polarization; Female germline-specific tumor suppressor gld-1 (Caenorhabditis elegans), Q17339; purified GLD-1 + fluorescein TGE RNA; inhibition, % at 5.96 µM; 320,000 compounds, 0.44% hits;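 active = percent inhibition above a per-plate cutoff, the plate mean of test compounds plus 3 SD, cut at about 30% in these data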;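 note: 0% = DMSO wells with GLD-1 and probe and 100% = wells lacking GLD-1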
Numbers without * were called inactive. Rows were chosen to be rich in hits. Some 2.2% of all compounds tested hit in one or more screens of this group.

Screening CS(=O)(=O)Nc1ccc(-c2n[nH]c(=S)n2-c2ccccc2)cc1 returned Bcl-xL primary 1, VIM-2 inh 8.2*, EBV gp42 block -1, IMP-1 inhibitor -3, MEX-5 binding 0 and GLD-1 RNA inh 6.
`CCCCn1c(-c2ccc(Cl)c(Cl)c2)nc2cc3[nH]c(=O)c(C(C)C)nc3cc21` gave Bcl-xL primary 21, VIM-2 inh -3, IMP-1 inhibitor -3, MEX-5 binding 0 and GLD-1 RNA inh 15.
`O=C(COC(=O)c1ccccc1C(=O)N1CCN(c2ccccc2)CC1)Nc1ccc(F)cc1` gave Bcl-xL primary 54*, VIM-2 inh -5, EBV gp42 block 6, IMP-1 inhibitor -1, MEX-5 binding -3 and GLD-1 RNA inh 37*.
Screening CCOc1ccc(C2C=C(c3ccccc3)Nc3ncnn32)cc1 (stereo not drawn) returned Bcl-xL primary 46*, VIM-2 inh -5, EBV gp42 block 25, IMP-1 inhibitor -3, MEX-5 binding 2 and GLD-1 RNA inh 37*.
For Cc1ccccc1C(=O)Nc1nnc(S(=O)(=O)N(C)Cc2ccco2)s1 the results were Bcl-xL primary 5, VIM-2 inh 9.8*, IMP-1 inhibitor -3, MEX-5 binding -2 and GLD-1 RNA inh 4.
For O=C(CCn1c(=O)c2cccn2c2cccnc21)N1CCN(c2cccc(Cl)c2)CC1 the results were Bcl-xL primary 8, VIM-2 inh 0, IMP-1 inhibitor -4, MEX-5 binding -4 and GLD-1 RNA inh 4.
For O=C(c1ccco1)[C@@H]1[C@@H]2C(=O)N(c3ccccc3)C(=O)[C@@H]2C2c3ccccc3C=CN21 (stereo partly drawn) the results were Bcl-xL primary 79*, VIM-2 inh -2, IMP-1 inhibitor -1, MEX-5 binding -30* and GLD-1 RNA inh 69*.
For CCc1ccc(NC(=O)CSc2nnc(CNC(=O)c3ccc(OC)cc3)o2)cc1 the results were Bcl-xL primary -1, VIM-2 inh -1, IMP-1 inhibitor -1 and GLD-1 RNA inh -1.
Screening Cc1cc(O)ccc1C1(c2ccc(O)cc2C)OC(=O)c2ccccc21 returned Bcl-xL primary 6, VIM-2 inh 0, EBV gp42 block -1, IMP-1 inhibitor -2, MEX-5 binding 0 and GLD-1 RNA inh 7.
Screening CCN1CCN(c2ccc(N3CCN(S(=O)(=O)c4ccc(C)c([N+](=O)[O-])c4)CC3)nn2)CC1 returned Bcl-xL primary 4, MEX-5 binding -5 and GLD-1 RNA inh 9.
Screening O=C(N/N=C/c1ccc(OC(=O)c2ccco2)cc1)c1ccncc1 returned Bcl-xL primary -3, VIM-2 inh -4, IMP-1 inhibitor -3, MEX-5 binding 0 and GLD-1 RNA inh 1.
Screening NC(=O)CCCn1c(C(=O)c2cc(Cl)c(N)c(Cl)c2)c2ccc([N+](=O)[O-])cc2[n+]1[O-] returned Bcl-xL primary 6, MEX-5 binding -3 and GLD-1 RNA inh -6.
`C=CCCC(=O)Nc1nc(C)c(-c2csc(Nc3ccc(Cl)cc3Cl)n2)s1` gave Bcl-xL primary -3, VIM-2 inh -4, EBV gp42 block -4, IMP-1 inhibitor -2, MEX-5 binding 2 and GLD-1 RNA inh -1.
Cc1ccc(CN2CC[C@H]3C=CCc4cccc(c43)C2)cc1 was read as Bcl-xL primary 6 and GLD-1 RNA inh 11.
`Clc1nn2cnnc2c2ccccc12` gave Bcl-xL primary 4, VIM-2 inh 0, EBV gp42 block -21, IMP-1 inhibitor -4, MEX-5 binding -1 and GLD-1 RNA inh 4.
`COc1ccccc1N1CCN(C(=O)c2cc3c(=O)n(C)c4ccccc4c3n2C)CC1` gave Bcl-xL primary 3, VIM-2 inh 8.8*, EBV gp42 block -26, IMP-1 inhibitor -2, MEX-5 binding 0 and GLD-1 RNA inh 5.
For Cc1nn(-c2ccccc2)c(N2CCCC2)c1/C=N/NC(=O)c1cc(-c2cccnc2)nc2ccccc12 the results were Bcl-xL primary 6, VIM-2 inh -3, EBV gp42 block -1, IMP-1 inhibitor -4, MEX-5 binding -28* and GLD-1 RNA inh 8.
Screening CCOC(=O)C1=C(C)Nc2sc(C(=O)c3ccc(OC)cc3)c(N)c2C1c1ccc(C(=O)OC)cc1 (stereo not drawn) returned Bcl-xL primary 3, VIM-2 inh 11*, EBV gp42 block -26, IMP-1 inhibitor -3, MEX-5 binding 4 and GLD-1 RNA inh 5.
Cc1ccccc1NC1=C(Cl)C(=O)N(C2CCCCC2)C1=O was read as Bcl-xL primary 3, VIM-2 inh -2, EBV gp42 block 4, IMP-1 inhibitor 8.2*, MEX-5 binding -1 and GLD-1 RNA inh 1.
`COc1ccc(/C=N/NC(=O)c2nn(C)cc2Br)cc1CSCc1ccco1` gave Bcl-xL primary 7, VIM-2 inh 2, IMP-1 inhibitor 18*, MEX-5 binding 2 and GLD-1 RNA inh 1.
Screening CCOC(=O)C(=CNc1cc(Cl)c(-c2ccco2)c(Cl)c1)C(=O)OCC returned Bcl-xL primary 1, VIM-2 inh 0, EBV gp42 block -21, IMP-1 inhibitor 6.1*, MEX-5 binding 3 and GLD-1 RNA inh 8.
`CCC(=O)OC1(C)C(=O)C=C2C=C(CCCC(=O)OC)OC=C2C1=O` (stereo not drawn) gave Bcl-xL primary 70*, MEX-5 binding -31* and GLD-1 RNA inh 46*.
CC(C)C(C)N(Cc1cccc(C(=O)O)c1)C(=O)c1ccc2ccccc2n1 (stereo not drawn) was read as Bcl-xL primary 3, MEX-5 binding 1 and GLD-1 RNA inh 5.
For COc1ccc2c(CC(=O)OCC(=O)c3ccc(F)cc3)coc2c1 the results were Bcl-xL primary -8, VIM-2 inh -2, EBV gp42 block -34, IMP-1 inhibitor 5.3* and GLD-1 RNA inh -2.
Screening CCn1c(=O)c2cc(C(=O)N3CCN(C)CC3)sc2c2ccccc21 returned Bcl-xL primary 7, VIM-2 inh 9.0*, EBV gp42 block 2, IMP-1 inhibitor -2, MEX-5 binding -1 and GLD-1 RNA inh 1.
For Cc1c(OCC(=O)NCC2CCC(C(=O)O)CC2)ccc2c3c(c(=O)oc12)CCC3 (stereo not drawn) the results were Bcl-xL primary -2, VIM-2 inh 9.4*, IMP-1 inhibitor -4, MEX-5 binding 1 and GLD-1 RNA inh 1.
`S=c1[nH]nc(-c2ccc3c(c2)OCO3)n1-c1ccccc1` gave Bcl-xL primary -14, VIM-2 inh 11*, EBV gp42 block 1, IMP-1 inhibitor -4, MEX-5 binding 1 and GLD-1 RNA inh -3.
Screening O=C1NC(=S)S/C1=C\c1ccc(SCc2ccco2)o1 returned Bcl-xL primary 66*, VIM-2 inh 4, EBV gp42 block -53, IMP-1 inhibitor 9.7* and GLD-1 RNA inh 13.
